Data: ChEMBL document CHEMBL1134147, “3-Arylpiperidines as potentiators of existing antibacterial agents” (Bioorg Med Chem Lett, 2001)
In brackets after ≈: the same amount, converted by molar mass. Residues, ends and D or L forms follow the SMILES beside them. *: point of attachment. βNA = c1ccc2cc(N*)ccc2c1

Columns and labels:
Escherichia coli [1] = test: Antibacterial activity against Escherichia coli strain ATCC 25922; assay type: functional
Escherichia coli [2] = test: Inhibitory activity against accumulation of [14C]-labeled Linezolid within wild-type Escherichia coli K12 cells; assay type: functional, cell-based; details: K-12, K12
Summary of the method: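 E. coli K12 grown at 37 °C in LB + 0.2% glucose, rinsed twice, resuspended to OD530 8.0 in 50 mM KPO4 pH 7.0, 1 mM MgSO4, 0.2% glucose. Preincubated 10 min at 37 °C, inhibitor added for 30 min, then 14C-linezolid (30 µM final) 15 min. Cells spun through an oil cushion and scintillation counted. IC50 is half-maximal accumulation relative to 100 µM CCCP control.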

Staphylococcus aureus = test: Antibacterial activity against Staphylococcus aureus strain ATCC 29213; assay type: functional

| SMILES | MIC (Escherichia coli [1]) [µg/mL] | IC50 (Escherichia coli [2]) [µM] | MIC (Staphylococcus aureus) [µg/mL] |
| --- | --- | --- | --- |
| Clc1ccc(Cl)c(CCC2CCCNC2)c1 (configuration not stated) | 128 (≈ 496 µM) | 195 | 64 (≈ 248 µM) |
| Cl.F[C@@H]1CCNC[C@H]1CCc1cc(Br)ccc1Cl | 64 | 90 | 64 |
| Cl.FC1=C(Cc2cc(Br)ccc2Cl)CNCC1 | 128 | 480 | > 128 |
| Cl.Clc1ccc(Br)cc1CCC1CCCNC1 (configuration not stated) | 128 | 185 | 64 |
| Cl.OC1CCNC[C@@H]1Cc1cc(Br)ccc1Cl (some centres not stated) | > 256 | > 900 | > 128 |
| Cl.O[C@H]1CCNC[C@@H]1Cc1cc(Br)ccc1Cl | > 256 | > 900 | > 128 |
| Cl.Clc1ccc(Br)cc1CC1=CCCNC1 | 256 | 600 | 128 |
| Cl.F[C@H]1CCNC[C@@H]1Cc1cc(Br)ccc1Cl | 256 | > 900 | > 125 |
| Cl.O=C1CCNCC1Cc1cc(Br)ccc1Cl (configuration not stated) | > 256 | > 900 | > 128 |
| F[C@H]1CCNC[C@@H]1CCCc1cc(Br)ccc1Cl |  | 400 |  |
| c1ccc(CCC2CCCNC2)cc1 (configuration not stated) | > 128 | > 900 | > 128 |
| Cl.Clc1ccc(Br)cc1/C=C/C1CCCNC1 (configuration not stated) | 64 | 140 | 32 |
| N#Cc1ccc(CCC2CCCNC2)cc1 (configuration not stated) | > 128 | > 900 | > 128 |
| CCOc1ccc(CCC2CCCNC2)cc1 (configuration not stated) | > 128 | > 900 | > 128 |
| Cc1ccc(C)c(CCC2CCCNC2)c1 (configuration not stated) | > 128 | > 900 | > 128 |
| COc1ccccc1-c1ccc(CCC2CCCNC2)c(Cl)c1 (configuration not stated) | 64 (≈ 194 µM) | > 900 | 32 (≈ 97 µM) |
| Clc1ccc(CCC2CCCNC2)cc1Cl (configuration not stated) | 128 (≈ 496 µM) | 200 | 128 (≈ 496 µM) |
| Clc1cccc(Cl)c1CCC1CCCNC1 (configuration not stated) | > 128 | 290 | > 128 |
| FC(F)(F)c1cc(CCC2CCCNC2)cc(C(F)(F)F)c1 (configuration not stated) | 64 (≈ 197 µM) | 300 | 64 (≈ 197 µM) |
| N=C(N)NCCC[C@H](NC(=O)[C@@H](N)Cc1ccccc1)C(=O)Nc1ccc2ccccc2c1 [PABETAN] (H-Phe-Arg-βNA) | 256 (≈ 573 µM) | 730 |  |
